Results from different studies.
Protocols differ between the studies behind these lines.
Sample: plasma

COc1cc2c3c(n(CCCN4CCOCC4)c(=O)c2cc1OC)-c1cc2c(cc1C3=O)OCO2  AUC(0-inf) (male Fischer 344 rat; intravenous, 12 mg/m², single dose): 232 ng·h/mL
COc1ccc(C(C)=O)c(O)c1  AUC(0-inf) (male Sprague-Dawley rat; oral, 100 mg/kg): 38600 ng·h/mL
Cc1c(-c2ccccc2)cccc1N1C(=O)c2cc(CN[C@H](C(=O)O)C(C)O)c(OCc3cccc(C#N)c3)cc2C1=O (some centres unmarked)  AUC(0-inf) (Sprague-Dawley rat; oral, 50 mg/kg): 100 ng·h/mL
CNC(=O)c1c(C)oc2cc(Oc3ncnc4cc(OC)c(OC)cc34)ccc12  AUC(0-inf) (Sprague-Dawley rat; oral, 1 mg/kg, single dose): 6270 ng·h/mL
Oc1c(Br)cc(Cl)c2cccnc12  AUC(0-inf) (Sprague-Dawley rat; subcutaneous, 10 mg/kg): 5300 ng·h/mL
COc1ccc2c(Cc3ccccc3F)c3n(c(=O)c2c1OC)CCc1cc2c(cc1-3)OCO2  AUC(0-inf) (rat; intravenous, 5 mg/kg): 22700 ng·h/mL
CCc1cc(C(=O)NC)c2nccc(N3CCc4c(cc(Cn5ccnc5)cc4-c4cn(C)nc4C(F)(F)F)C3=O)c2c1  AUC(0-inf) (male Sprague-Dawley rat; oral, 50 mg/kg, single dose): 11100 ng·h/mL
COCCOC(=O)C1=C(C)NC(C)=C(C(=O)OC(C)C)C1c1cccc([N+](=O)[O-])c1 (centres unmarked)  AUC(0-inf) (male Sprague-Dawley rat; intravenous, 3 mg/kg): 573 ng·h/mL
C#Cc1cccc(Nc2ncnc3cc(OCCOC)c(OCCOC)cc23)c1  AUC(0-inf) (male Sprague-Dawley rat; oral, 12 mg/kg, single dose): 9260 ng·h/mL
CCc1cc(OC)c2nccc(N3CCc4c(cc(Cn5ccnc5)cc4-c4cn(C)nc4C(F)(F)F)C3=O)c2c1  AUC(0-inf) (male Sprague-Dawley rat; oral, 50 mg/kg): 10300 ng·h/mL
O=C(Nc1cc(F)c(F)c(F)c1)c1ccc(F)c(S(=O)(=O)NCc2cccc(B(O)O)c2)c1  AUC(0-inf) (male Sprague-Dawley rat; intravenous, 2 mg/kg): 246 ng·h/mL
Oc1cc(O)cc(-c2cc3ccc(O)cc3o2)c1  AUC(0-inf) (male rat; intravenous, 5 mg/kg): 932 ng·h/mL
COc1nc(-c2cc(C)c(N[C@@H](C)c3cc(F)cc(F)c3)nn2)ccc1-n1cnc(C)c1  AUC(0-inf) (male Sprague-Dawley rat; intravenous, 1 mg/kg, single dose): 6710 ng·h/mL
CCOC(=O)[C@@]12C[C@@H]1[C@@H](n1ccc3c(NC)nc(C#Cc4ccc(Cl)s4)nc31)[C@H](O)[C@@H]2O  AUC(0-inf) (male Sprague-Dawley rat; oral, 3 mg/kg): 172 ng·h/mL
